Laboratory results taken from ChEMBL document CHEMBL4130504, “Discovery of new indomethacin-based analogs with potentially selective cyclooxygenase-2 inhibition and observed diminishing to PGE2 activities” (Eur J Med Chem, 2017).

System: Rattus norvegicus
Assay: In vivo inhibition of rat COX-2 assessed as decrease in plasma PGE2 level by EIA relative to control
Format: functional
Settings: not given
Summary of the method: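 Plasma from heparinized rat blood, spun at 12,000 g for 2 min, then frozen until use. PGE2 measured by competitive enzyme immunoassay with a monoclonal anti-PGE2 antibody at room temperature, read at 405 nm. Expressed as % inhibition ± SEM.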
For `COc1ccc2c(c1)c1c(n2C(=O)c2ccc(Cl)cc2)CC(C)(C)CC1=O`, the “inhibition (INH)” value was 80.24%. In the case of `CS(=O)(=O)c1ccc2c(c1)c1c(n2Cc2ccc(Cl)cc2)CCCC1=O`, the “inhibition (INH)” value is reported as 86.39%. In the case of `CS(=O)(=O)c1ccc2c(c1)c1c(n2C(=O)c2ccc(Cl)cc2)CCCC1`, the “inhibition (INH)” value is reported as 83.19%. With `COc1ccc2c(c1)c1c(n2Cc2ccc(Cl)cc2)CC(C)(C)CC1=O` the “inhibition (INH)” value was 81.16%. With `CS(=O)(=O)c1ccc2c(c1)c1c(n2C(=O)c2ccc(Cl)cc2)CCCC1=O` the “inhibition (INH)” value was 91.29%. In the case of `CS(=O)(=O)c1ccc2c(c1)c1c(n2S(=O)(=O)c2ccc(Cl)cc2)CCCC1=O`, the “inhibition (INH)” value is reported as 84.11%. With `CS(=O)(=O)c1ccc2c(c1)c1c(n2Cc2ccc(Cl)cc2)CCCC1` the “inhibition (INH)” value was 89.43%. With `COc1ccc2c(c1)c1c(n2S(=O)(=O)c2ccc(Cl)cc2)CC(C)(C)CC1=O` the “inhibition (INH)” value was 82.16%. With `CS(=O)(=O)c1ccc2c(c1)c1c(n2S(=O)(=O)c2ccc(Cl)cc2)CCCC1` the “inhibition (INH)” value was 88.2%. With `Cc1ccc(-c2cc(C(F)(F)F)nn2-c2ccc(S(N)(=O)=O)cc2)cc1` [CELECOXIB] the “inhibition (INH)” value was 77.25%. For `COc1ccc2c(c1)c(CC(=O)O)c(C)n2C(=O)c1ccc(Cl)cc1` [INDOMETHACIN], the “inhibition (INH)” value was 98.29%.

System: Rattus norvegicus
Assay: Antiinflammatory activity in albino rat assessed as protection against carrageenan-induced paw edema at 10 umol/kg, sc pretreated for 1 hr followed by carrageenan challenge measured after 4 hrs by plethysmometer (reference value: 0%)
Format: functional
Settings: not given
Summary of the method: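 Male albino rats, 120-150 g, six per group. Compound in DMSO given subcutaneously at 10 µmol/kg 1 h before subplantar injection of 2% carrageenan in 0.9% saline. Controls got DMSO alone. Paw volume read by plethysmometer right after carrageenan and 4 h later. % protection = (Vc−Vd)×100/Vc from the 0–4 h increase. Mean ± SEM, Student's t-test.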
In the case of `COc1ccc2c(c1)c1c(n2C(=O)c2ccc(Cl)cc2)CC(C)(C)CC1=O`, the Activity is reported as 79.66%. With `CS(=O)(=O)c1ccc2c(c1)c1c(n2Cc2ccc(Cl)cc2)CCCC1=O` the Activity was 83.1%. Compound `CS(=O)(=O)c1ccc2c(c1)c1c(n2C(=O)c2ccc(Cl)cc2)CCCC1` has an Activity of 80.97%. In the case of `COc1ccc2c(c1)c1c(n2Cc2ccc(Cl)cc2)CC(C)(C)CC1=O`, the Activity is reported as 80.36%. `CS(=O)(=O)c1ccc2c(c1)c1c(n2C(=O)c2ccc(Cl)cc2)CCCC1=O` gave an Activity of 88.06%. Compound `CS(=O)(=O)c1ccc2c(c1)c1c(n2S(=O)(=O)c2ccc(Cl)cc2)CCCC1=O` has an Activity of 81.88%. For `CS(=O)(=O)c1ccc2c(c1)c1c(n2Cc2ccc(Cl)cc2)CCCC1`, the Activity was 87.55%. Work on `COc1ccc2c(c1)c1c(n2S(=O)(=O)c2ccc(Cl)cc2)CC(C)(C)CC1=O` yielded an Activity of 80.67%. For `CS(=O)(=O)c1ccc2c(c1)c1c(n2S(=O)(=O)c2ccc(Cl)cc2)CCCC1`, the Activity was 85.32%. `Cc1ccc(-c2cc(C(F)(F)F)nn2-c2ccc(S(N)(=O)=O)cc2)cc1` [CELECOXIB] showed an Activity of 96.73%.

System: Rattus norvegicus
Assay: Antiinflammatory activity in sc dosed Sprague-Dawley rat assessed as inhibition of cotton pellet-induced granuloma after 7 days
Format: functional
Settings: not given
Summary of the method: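 Adult male Sprague-Dawley rats, 120-140 g, six per group, acclimated one week. Cotton pellets (35 ± 1 mg) soaked with 0.01 mmol compound in chloroform, dried, then loaded with penicillin G/dihydrostreptomycin. Two pellets implanted subcutaneously, one per axilla, under mild anesthesia. Pellets with granuloma removed at day 7, dried 48 h at 60 °C and weighed. ED50 from dose-response at 4, 7, 10 and 15 µmol.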
In the case of `COc1ccc2c(c1)c1c(n2C(=O)c2ccc(Cl)cc2)CC(C)(C)CC1=O`, the ED50 is reported as 28.27 µmol. With `CS(=O)(=O)c1ccc2c(c1)c1c(n2Cc2ccc(Cl)cc2)CCCC1=O` the ED50 was 19.2 µmol. `CS(=O)(=O)c1ccc2c(c1)c1c(n2C(=O)c2ccc(Cl)cc2)CCCC1` gave an ED50 of 25.67 µmol. In the case of `COc1ccc2c(c1)c1c(n2Cc2ccc(Cl)cc2)CC(C)(C)CC1=O`, the ED50 is reported as 17.27 µmol. In the case of `CS(=O)(=O)c1ccc2c(c1)c1c(n2C(=O)c2ccc(Cl)cc2)CCCC1=O`, the ED50 is reported as 12.38 µmol. `CS(=O)(=O)c1ccc2c(c1)c1c(n2S(=O)(=O)c2ccc(Cl)cc2)CCCC1=O` showed an ED50 of 22.33 µmol. For `CS(=O)(=O)c1ccc2c(c1)c1c(n2Cc2ccc(Cl)cc2)CCCC1`, the ED50 was 14.56 µmol. For `COc1ccc2c(c1)c1c(n2S(=O)(=O)c2ccc(Cl)cc2)CC(C)(C)CC1=O`, the ED50 was 26.88 µmol. With `CS(=O)(=O)c1ccc2c(c1)c1c(n2S(=O)(=O)c2ccc(Cl)cc2)CCCC1` the ED50 was 18.67 µmol. With `Cc1ccc(-c2cc(C(F)(F)F)nn2-c2ccc(S(N)(=O)=O)cc2)cc1` [CELECOXIB] the ED50 was 86.11 µmol. With `COc1ccc2c(c1)c(CC(=O)O)c(C)n2C(=O)c1ccc(Cl)cc1` [INDOMETHACIN] the ED50 was 9.568 µmol.

System: not listed separately
Assay: Inhibition of dog kidney microsomal COX assessed as PGE2 level using arachidonic acid as substrate preincubated for 5 to 15 mins followed by substrate addition measured after 40 mins by radio immunoassay
Design: species or system Canis lupus familiaris
Settings: not given
Summary of the method: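 Dog kidney microsomes: tissue homogenized and sonicated in phosphate buffer pH 7.1 with EDTA/PMSF, 100,000g pellet collected. Arachidonic acid added, 40 min at room temperature. Stopped with 1 N HCl, neutralized, PGE2 by radioimmunoassay. COX activity = PGE2 with arachidonic acid minus ethanol vehicle. IC50 from three separate experiments, mean ± SEM.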
Compound `COc1ccc2c(c1)c1c(n2C(=O)c2ccc(Cl)cc2)CC(C)(C)CC1=O` has an IC50 of 80 nM. `CS(=O)(=O)c1ccc2c(c1)c1c(n2Cc2ccc(Cl)cc2)CCCC1=O` gave an IC50 of 45 nM. For `CS(=O)(=O)c1ccc2c(c1)c1c(n2C(=O)c2ccc(Cl)cc2)CCCC1`, the IC50 was 56 nM. Compound `COc1ccc2c(c1)c1c(n2Cc2ccc(Cl)cc2)CC(C)(C)CC1=O` has an IC50 of 77 nM. In the case of `CS(=O)(=O)c1ccc2c(c1)c1c(n2C(=O)c2ccc(Cl)cc2)CCCC1=O`, the IC50 is reported as 34 nM. Work on `CS(=O)(=O)c1ccc2c(c1)c1c(n2S(=O)(=O)c2ccc(Cl)cc2)CCCC1=O` yielded an IC50 of 53 nM. Compound `CS(=O)(=O)c1ccc2c(c1)c1c(n2Cc2ccc(Cl)cc2)CCCC1` has an IC50 of 39 nM. `COc1ccc2c(c1)c1c(n2S(=O)(=O)c2ccc(Cl)cc2)CC(C)(C)CC1=O` gave an IC50 of 61 nM. `CS(=O)(=O)c1ccc2c(c1)c1c(n2S(=O)(=O)c2ccc(Cl)cc2)CCCC1` showed an IC50 of 40 nM. Compound `Cc1ccc(-c2cc(C(F)(F)F)nn2-c2ccc(S(N)(=O)=O)cc2)cc1` [CELECOXIB] has an IC50 of 112 nM.

Target: T1, Cyclooxygenase (Rattus norvegicus, UniProt P35355+Q63921)
T1 sequence (P35355 whole entry): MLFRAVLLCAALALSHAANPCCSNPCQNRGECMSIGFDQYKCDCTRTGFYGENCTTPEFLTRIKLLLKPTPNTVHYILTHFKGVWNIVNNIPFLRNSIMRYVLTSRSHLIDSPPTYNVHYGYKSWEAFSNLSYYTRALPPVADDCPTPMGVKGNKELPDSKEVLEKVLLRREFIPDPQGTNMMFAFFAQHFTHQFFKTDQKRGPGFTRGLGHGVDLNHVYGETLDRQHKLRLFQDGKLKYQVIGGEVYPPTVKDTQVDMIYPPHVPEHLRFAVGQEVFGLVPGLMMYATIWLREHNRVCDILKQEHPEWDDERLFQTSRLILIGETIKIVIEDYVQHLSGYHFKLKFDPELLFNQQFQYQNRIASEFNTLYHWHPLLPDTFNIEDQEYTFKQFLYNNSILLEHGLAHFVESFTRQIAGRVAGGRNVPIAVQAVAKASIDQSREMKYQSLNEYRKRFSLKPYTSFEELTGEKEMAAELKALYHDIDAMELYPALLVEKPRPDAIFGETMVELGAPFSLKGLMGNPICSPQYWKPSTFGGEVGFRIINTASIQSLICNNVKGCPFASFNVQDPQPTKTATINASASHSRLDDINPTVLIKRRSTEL
T1 sequence (Q63921 whole entry): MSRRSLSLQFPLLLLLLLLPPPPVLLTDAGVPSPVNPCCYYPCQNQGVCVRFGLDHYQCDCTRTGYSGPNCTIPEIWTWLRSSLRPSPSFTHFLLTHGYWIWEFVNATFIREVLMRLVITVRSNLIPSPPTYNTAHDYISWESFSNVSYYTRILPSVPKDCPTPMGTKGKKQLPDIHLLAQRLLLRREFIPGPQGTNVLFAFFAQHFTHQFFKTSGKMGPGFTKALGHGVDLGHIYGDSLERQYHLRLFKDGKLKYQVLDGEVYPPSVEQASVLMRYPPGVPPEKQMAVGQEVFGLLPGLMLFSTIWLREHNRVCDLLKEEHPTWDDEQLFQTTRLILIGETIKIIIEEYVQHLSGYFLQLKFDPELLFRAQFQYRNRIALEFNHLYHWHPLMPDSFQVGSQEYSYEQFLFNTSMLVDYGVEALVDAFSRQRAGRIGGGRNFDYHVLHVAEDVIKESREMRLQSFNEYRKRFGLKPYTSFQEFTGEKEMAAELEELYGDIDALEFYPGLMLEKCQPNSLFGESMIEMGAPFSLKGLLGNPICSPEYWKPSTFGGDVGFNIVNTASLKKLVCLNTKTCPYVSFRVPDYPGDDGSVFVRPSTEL
Assay: Inhibition of rat kidney microsomal COX assessed as PGE2 level using arachidonic acid as substrate preincubated for 5 to 15 mins followed by substrate addition measured after 40 mins by radio immunoassay
Settings: not given
With `COc1ccc2c(c1)c1c(n2C(=O)c2ccc(Cl)cc2)CC(C)(C)CC1=O` the IC50 was 141 nM. Work on `CS(=O)(=O)c1ccc2c(c1)c1c(n2Cc2ccc(Cl)cc2)CCCC1=O` yielded an IC50 of 93 nM. With `CS(=O)(=O)c1ccc2c(c1)c1c(n2C(=O)c2ccc(Cl)cc2)CCCC1` the IC50 was 116 nM. `COc1ccc2c(c1)c1c(n2Cc2ccc(Cl)cc2)CC(C)(C)CC1=O` showed an IC50 of 132 nM. With `CS(=O)(=O)c1ccc2c(c1)c1c(n2C(=O)c2ccc(Cl)cc2)CCCC1=O` the IC50 was 48 nM. `CS(=O)(=O)c1ccc2c(c1)c1c(n2S(=O)(=O)c2ccc(Cl)cc2)CCCC1=O` gave an IC50 of 104 nM. With `CS(=O)(=O)c1ccc2c(c1)c1c(n2Cc2ccc(Cl)cc2)CCCC1` the IC50 was 56 nM. Compound `COc1ccc2c(c1)c1c(n2S(=O)(=O)c2ccc(Cl)cc2)CC(C)(C)CC1=O` has an IC50 of 128 nM. In the case of `CS(=O)(=O)c1ccc2c(c1)c1c(n2S(=O)(=O)c2ccc(Cl)cc2)CCCC1`, the IC50 is reported as 79 nM.

System: Rattus norvegicus
Assay: Ulcerogenicity in albino rat assessed as at 30 umol/kg, po administered daily for 3 successive days in two equal doses at 0 and 12 hrs measured at 6 hrs post last dose by magnifying lens based assay relative to control
Format: toxicity, organism-based
Settings: in vivo
Summary of the method: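 Male albino rats, 100-120 g, fasted 12 h, six per group. Compound given orally at 30 µmol/kg/day as two equal doses at 0 and 12 h for three days. Controls got 1% gum acacia. Killed 6 h after last dose. Stomach opened along the greater curvature, washed with cold saline and examined under a magnifying lens for hyperemia, hemorrhage, erosion or ulcer. % ulceration = ulcer-bearing animals ×100/group total.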
Compound `COc1ccc2c(c1)c1c(n2C(=O)c2ccc(Cl)cc2)CC(C)(C)CC1=O` has an Activity of 13.18%. With `CS(=O)(=O)c1ccc2c(c1)c1c(n2Cc2ccc(Cl)cc2)CCCC1=O` the Activity was 5.4%. Work on `CS(=O)(=O)c1ccc2c(c1)c1c(n2C(=O)c2ccc(Cl)cc2)CCCC1` yielded an Activity of 12.45%. `COc1ccc2c(c1)c1c(n2Cc2ccc(Cl)cc2)CC(C)(C)CC1=O` showed an Activity of 11.2%. With `CS(=O)(=O)c1ccc2c(c1)c1c(n2C(=O)c2ccc(Cl)cc2)CCCC1=O` the Activity was 3.28%. With `CS(=O)(=O)c1ccc2c(c1)c1c(n2S(=O)(=O)c2ccc(Cl)cc2)CCCC1=O` the Activity was 11.29%. For `CS(=O)(=O)c1ccc2c(c1)c1c(n2Cc2ccc(Cl)cc2)CCCC1`, the Activity was 4.48%. For `COc1ccc2c(c1)c1c(n2S(=O)(=O)c2ccc(Cl)cc2)CC(C)(C)CC1=O`, the Activity was 20.12%. Work on `CS(=O)(=O)c1ccc2c(c1)c1c(n2S(=O)(=O)c2ccc(Cl)cc2)CCCC1` yielded an Activity of 2.9%. For `Cc1ccc(-c2cc(C(F)(F)F)nn2-c2ccc(S(N)(=O)=O)cc2)cc1` [CELECOXIB], the Activity was 2.11%.
